Autophagy HCS: autophagy modulators in MEF cells, primary screen, imaging, high-content, MEF GFP-LC3 | MEF GFP-LC3 puncta imaging; test concentration mostly 10 µM | calls only at 10 µM (by protocol) | 0.98% of 190,000 active | AID 463193, 2010;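 active = percentage of spot-positive cells more than 3 SD above its plate mean, without a fluorescence outlier flag or 80% toxicity; inconclusive = no clear call, values can overlap the other calls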;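 also: spot-positive cell cutoff set from DMSO-treated cells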
Dynein cargo inh: inhibitors of GR-EGFP nuclear translocation, primary screen, dynein cargo transport inhibitor project, imaging, high-content, 3617.4 mouse cells. test concentration mostly 20 µM; stimulated with dexamethasone, 1 µM; hits give low values. z-score, hits read low. 0.47% of 220,000 active;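 active = plate z-score of nuclear minus cytoplasmic receptor signal below a set negative limit, without overly bright fluorescence or cell loss, cut at about -3.5 in these data, passing the limit was not always enough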;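 also: z-score of nuclear minus cytoplasmic ring GR-EGFP intensity difference per well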
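medium = tetracycline-free induction medium containing charcoal-stripped FBS | probe or stimulus = dexamethasone, 1.0 µM final | timing = 48 h induction, then 1 h compound, then 30 min agonist, 37 °C | detection = automated 10x imaging of fixed Hoechst-stained cells | read-out basis = nuclear versus cytoplasmic GR-EGFP signal, averaged per well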
zVAD death inh: inhibitors of zVAD-triggered necroptosis, primary screen, L929 cells; L929 zVAD necroptosis rescue, ATP luminescence, 24 h; with zVAD 60 µM; viability rescue, % at 10 µM; 0.38% of 220,000 active; AID 1377, 2008;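 active = activation, scaled between plate controls, above about 75%, limit read from the data; inactive = activation under that limit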;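 also: 0% = zVAD with DMSO and 100% = DMSO alone without zVAD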
TNF necrop inh: inhibitors of TNF-alpha triggered necroptosis, primary screen, cell-based, Jurkat FADD-/-, single concentration | Jurkat FADD-/- TNF necroptosis rescue, ATP luminescence, 24 h; 0 = TNF only, 100 = no-TNF cells | activation (protection from cell death), % at 10 µM | 0.068% of 220,000 active;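 active = activation, meaning protection from cell death, of at least 50% relative to plate controls; inactive = activation below 50%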;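 also: necroptosis triggered by 40 ng/mL TNF-alpha added together with compound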
MDM2 E3 inh: MDM2-luciferase reporter signal enhancers, primary screen, MDM2 E3 ligase inhibitor project, cell-based, luminescence, 1536-well. cell-based MDM2 ubiquitination luciferase reporter, 2 h; 0 = plate control, 100 = twice control, blank-subtracted. signal enhancement, % at 5 µM. 0.11% of 210,000 active;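 active = signal enhancement of 30% or more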;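 also: luminescence tracks abundance of the self-degrading MDM2-luciferase fusion protein; higher signal means inhibition of MDM2 E3 ligase activity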
Target sequence (Q00987 whole entry, looked up, the tested form may be a part): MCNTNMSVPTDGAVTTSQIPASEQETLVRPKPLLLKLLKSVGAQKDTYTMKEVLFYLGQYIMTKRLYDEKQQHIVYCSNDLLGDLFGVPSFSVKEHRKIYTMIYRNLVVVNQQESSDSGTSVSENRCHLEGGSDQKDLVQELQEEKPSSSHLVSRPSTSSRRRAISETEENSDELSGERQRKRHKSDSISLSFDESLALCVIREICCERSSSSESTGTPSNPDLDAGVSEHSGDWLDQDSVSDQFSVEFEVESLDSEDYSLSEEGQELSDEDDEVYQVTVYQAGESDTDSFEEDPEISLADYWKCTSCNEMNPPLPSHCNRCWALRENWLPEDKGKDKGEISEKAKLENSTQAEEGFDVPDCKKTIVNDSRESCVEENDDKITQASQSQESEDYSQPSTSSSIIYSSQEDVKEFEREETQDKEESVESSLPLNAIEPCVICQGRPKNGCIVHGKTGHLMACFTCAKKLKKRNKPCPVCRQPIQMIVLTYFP
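Material: stable MDM2–luciferase fusion reporter cells / Quantity: 2000 cells/well / Dosing: single 5 µM compound dose, 0.2% final DMSO / Buffer or medium: DMEM / Schedule: 4 h cell settling then 2 h compound exposure, 37 °C / Detection: luminescence with SteadyLite reagent, 15 min at room temperature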
Dynein inh conf: dynein cargo transport inhibitors, GR-EGFP translocation, confirmation, imaging, high-content imaging, GR-EGFP cells | 3617.4 GR-EGFP nuclear translocation imaging, dexamethasone-induced | calls only at 20 µM | shares compounds with Dynein cargo inh | 69% of 1,000 active;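 active = inhibition of receptor movement into the nucleus at or above a set limit in both runs, with normal cell brightness and cell count; inconclusive = limit reached in only one run, brightness and count normal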;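 also: dexamethasone at 1 µM final in well for 30 min; nuclear minus cytoplasmic GR-EGFP mean intensity difference in channel 2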
Numbers without * were called inactive. Hits are enriched below; roughly 1.8% of the tested compounds scored in any of these assays.

What do the screens show for `CCN1CCCC1CNC(=O)c1cc2c(-c3cccc(OC)c3)nn(C)c2s1` (stereo unspecified)?
Autophagy HCS: inactive; Dynein cargo inh: 1.7; zVAD death inh: 10.1; TNF necrop inh: -1.3; MDM2 E3 inh: -19.8

What do the screens show for `CCOC(=O)c1ccc(N2C(=O)CC(SCC(N)C(=O)OCC)C2=O)cc1` (stereo unspecified)?
Autophagy HCS: inactive; Dynein cargo inh: 0.736; zVAD death inh: 1.4; TNF necrop inh: 1.7; MDM2 E3 inh: -15.6

What do the screens show for `COC(=O)c1cc(=O)n(CCc2ccc(OC)c(OC)c2)c(=Nc2ccc(F)c(Cl)c2)s1`?
Autophagy HCS: inactive; Dynein cargo inh: -4.02*; zVAD death inh: -0.7; TNF necrop inh: -5.2; MDM2 E3 inh: -8.2; Dynein inh conf: active

Results for O=C1c2cccc3c(N4CCCCC4)ccc(c23)C(=O)N1c1ccccn1 ?
Autophagy HCS: inactive; Dynein cargo inh: 1.34; zVAD death inh: 0.3; TNF necrop inh: -2.0; MDM2 E3 inh: 4.7

How did O=C(COc1cccc(-n2cnnn2)c1)Nc1ccccc1 do in these assays?
Autophagy HCS: inactive; Dynein cargo inh: 0.269; zVAD death inh: 73.5; TNF necrop inh: 2.1; MDM2 E3 inh: 2.2

Results for Cc1cccc2cc3c(N)c(C(=O)N4CCc5ccccc54)sc3nc12 ?
Autophagy HCS: active; Dynein cargo inh: -11.2; zVAD death inh: 1.8; TNF necrop inh: -2.2; MDM2 E3 inh: -10.4; Dynein inh conf: inactive

How did COCCNC(=O)/C(C#N)=C/c1ccc(O)cc1 do in these assays?
Dynein cargo inh: 0.676; zVAD death inh: 0.7; TNF necrop inh: -4.0

How did CC(=O)N1c2ccccc2C2(O)N=C(C)SC12 (stereo unspecified) do in these assays?
Autophagy HCS: inactive; Dynein cargo inh: -1.4; zVAD death inh: 1.6; TNF necrop inh: -2.4; MDM2 E3 inh: 2.1

How did COC(=O)/C=c1/s/c(=C(/C#N)C(=O)NCc2ccccc2)n(-c2ccccc2)c1=O do in these assays?
Autophagy HCS: inactive; Dynein cargo inh: -1.33; zVAD death inh: 0.6; TNF necrop inh: 1.2; MDM2 E3 inh: -8.4

Results for O=C(Nc1nc2ccc(S(=O)(=O)N3CCCCC3)cc2s1)C1CCCO1 (stereo unspecified) ?
Autophagy HCS: inactive; Dynein cargo inh: -0.756; zVAD death inh: -0.1; TNF necrop inh: -0.2; MDM2 E3 inh: 2.1

Results for CNCc1ccccc1Sc1cc(O)ccc1O ?
Autophagy HCS: inactive; Dynein cargo inh: -4.01*; zVAD death inh: 3.4; TNF necrop inh: -8.7; MDM2 E3 inh: -6.6; Dynein inh conf: active

What do the screens show for `CCCOc1ccc(C(=O)CCN2CCN(C(=O)OCC)CC2)cc1`?
Autophagy HCS: inactive; Dynein cargo inh: -4.11*; zVAD death inh: 1.8; TNF necrop inh: -0.5; MDM2 E3 inh: -0.7; Dynein inh conf: inactive

Results for CCCN1C/C(=C/c2ccc3c(c2)OCO3)C(=O)/C(=C/c2ccc3c(c2)OCO3)C1 ?
Autophagy HCS: inactive; Dynein cargo inh: -4.63*; zVAD death inh: 1.8; TNF necrop inh: -11.1; MDM2 E3 inh: 7.9; Dynein inh conf: active

Results for Cn1cc(C(=O)CCl)c2ccccc21 ?
Autophagy HCS: inactive; Dynein cargo inh: -4.78*; zVAD death inh: -0.7; TNF necrop inh: -1.4; MDM2 E3 inh: -0.5; Dynein inh conf: active

Results for C#CC(=O)N(c1cccc(OC)c1)C(C(=O)NC1CCCC1)c1cccs1 (stereo unspecified) ?
Autophagy HCS: inactive; Dynein cargo inh: -5.3*; zVAD death inh: 0.4; TNF necrop inh: -27.2; MDM2 E3 inh: -47.5; Dynein inh conf: active

Results for CC(=O)N(C1CC(C)C(C#N)(C#N)C1(C#N)C#N)N(C)C (stereo unspecified) ?
Autophagy HCS: inactive; Dynein cargo inh: -6.78*; zVAD death inh: 4.2; TNF necrop inh: -17.8; MDM2 E3 inh: 2.0; Dynein inh conf: active

What do the screens show for `O=C1OCCC/C1=C\c1ccc2c(c1)OCO2`?
Dynein cargo inh: -0.482; zVAD death inh: 0.6; TNF necrop inh: 1.3

Results for O=C(c1ccccc1O)N1N=C(c2ccccc2)CC1(O)C(F)(F)F (stereo unspecified) ?
Autophagy HCS: inactive; Dynein cargo inh: 2.59; zVAD death inh: 1.5; TNF necrop inh: 0.9; MDM2 E3 inh: 4.8

Results for Clc1ncnc2scc(-c3ccc(Br)cc3)c12 ?
Autophagy HCS: inactive; Dynein cargo inh: -4.45*; zVAD death inh: -0.6; TNF necrop inh: -6.8; MDM2 E3 inh: -6.7; Dynein inh conf: active

How did COC(=O)c1cc(NC(=O)c2ccccc2)c(=O)oc1/C=C/Nc1ccc(Oc2ccccc2)cc1 do in these assays?
Autophagy HCS: inactive; Dynein cargo inh: -7.61; zVAD death inh: 3.8; TNF necrop inh: -0.1; MDM2 E3 inh: -14.7; Dynein inh conf: inactive

Results for CC(=O)N(CCC(c1ccco1)C(C)C)Cc1ccc(Cl)cc1 (stereo unspecified) ?
Dynein cargo inh: -4.66*; zVAD death inh: 0.3; TNF necrop inh: -1.5; MDM2 E3 inh: -11.8; Dynein inh conf: inactive

How did CCCC(=O)N(C1CC(C)C(C#N)(C#N)C1(C#N)C#N)N(C)C (stereo unspecified) do in these assays?
Dynein cargo inh: -5.34*; zVAD death inh: 28.2; TNF necrop inh: -13.7; MDM2 E3 inh: -8.2; Dynein inh conf: inactive

What do the screens show for `NC(=O)NNc1ncc(C(F)(F)F)cc1Cl`?
Autophagy HCS: inactive; Dynein cargo inh: -0.405; zVAD death inh: 2.3; TNF necrop inh: 2.6; MDM2 E3 inh: -2.7

How did Cc1cc(NC(c2cccnc2)c2ccc3cccnc3c2O)no1 (stereo unspecified) do in these assays?
Autophagy HCS: inactive; Dynein cargo inh: 0.144; zVAD death inh: 48.2; TNF necrop inh: -16.8; MDM2 E3 inh: -19.9

How did COc1cccc(C(=O)C(C#N)=C(SC)SC)c1 do in these assays?
Dynein cargo inh: -4.53*; zVAD death inh: -0.3; TNF necrop inh: -23.4; MDM2 E3 inh: -0.6; Dynein inh conf: active

What do the screens show for `CC1(C)CC(=O)/C(=C\c2cccc([N+](=O)[O-])c2)C(C)(C)N1`?
Autophagy HCS: inactive; Dynein cargo inh: -3.6*; zVAD death inh: -1.3; TNF necrop inh: -5.2; MDM2 E3 inh: -7.4; Dynein inh conf: active

Source: PubChem BioAssay (several laboratories)
